Experimental data of several laboratories.
KIT D816H: Mast/stem cell growth factor receptor Kit (KIT, Homo sapiens, UniProt P10721, D816H)
KIT L576P: Mast/stem cell growth factor receptor Kit (KIT, Homo sapiens, UniProt P10721, L576P)
KIT autoinhibited: Mast/stem cell growth factor receptor Kit, autoinhibited (KIT, Homo sapiens, UniProt P10721)
KIT: Mast/stem cell growth factor receptor Kit (KIT, Homo sapiens, UniProt P10721)
KIT D816V: Mast/stem cell growth factor receptor Kit (KIT, Homo sapiens, UniProt P10721, D816V)
KIT T670I/V559D: Mast/stem cell growth factor receptor Kit (KIT, Homo sapiens, UniProt P10721, T670I/V559D)
KIT V559D/V654A: Mast/stem cell growth factor receptor Kit (KIT, Homo sapiens, UniProt P10721, V559D/V654A)
KIT V559D: Mast/stem cell growth factor receptor Kit (KIT, Homo sapiens, UniProt P10721, V559D)
KIT A829P: Mast/stem cell growth factor receptor Kit (KIT, Homo sapiens, UniProt P10721, A829P)

Structure (SMILES)	target	assay	setting	remaining binding [%]
COc1ncc2cc3ccccc3nc2c1C#N	KIT D816H	cell-free assay, competition with immobilised ligand	5 µM	100
COc1cc(-c2cn(C3CCc4c(F)cccc4N(CC(F)(F)F)C3=O)nn2)ccc1-n1cnc(C)c1 (stereo not shown)	KIT L576P	cell-free assay, competition with immobilised ligand	1 µM	100
CCN1CCN(Cc2ccc(C(=O)Nc3ccc(C)c(Oc4ccc5c(c4)CC(=O)N5)c3)cc2C(F)(F)F)CC1	KIT autoinhibited	binding, competition with immobilised ligand	1 µM	100
O=C(NCC1CCOCC1)c1n[nH]cc1NC(=O)c1c(F)cccc1F	KIT L576P	binding, competition with immobilised ligand	1 µM	100
c1cncc(-c2cccc(Nc3nccc(NC4CCCCC4)n3)c2)c1	KIT	binding, competition with immobilised ligand	10 µM	3.8
C[C@@H](c1ccc(-n2cnc3c(N)ncnc32)cc1)N1CCc2nn(C)c(Cc3ccccc3)c2C1=O	KIT D816V	binding, competition with immobilised ligand	0.1 µM	99
O=C(c1ccc(Nc2ncc(Cl)c(-c3cc4ccccc4s3)n2)cc1)N1CCC(N2CCCC2)CC1	KIT T670I/V559D	binding, competition with immobilised ligand	1 µM	17
COc1cc(-c2cn(C3CCc4ccccc4N(CC(F)(F)F)C3=O)nn2)ccc1-n1ccc(C)n1 (stereo not shown)	KIT autoinhibited	cell-free assay, competition with immobilised ligand	1 µM	100
C[C@@H]1CN(c2ccc3ncc(-c4ccc5[nH]nc(C6CC6)c5c4)n3n2)C[C@H](C)O1	KIT	binding, competition with immobilised ligand	0.5 µM	50
COc1cnc(Nc2cccc(S(N)(=O)=O)c2)nc1N1CCN(c2ccccc2)CC1	KIT V559D/V654A	binding, competition with immobilised ligand	1 µM	97
CC1CCCN1c1nccc(-c2cnn3ncccc23)n1 (stereo not shown)	KIT L576P	binding	1 µM	100
O=C(c1ccc(Nc2ncc(Cl)c(-c3ccc(Cl)s3)n2)cc1)N1CCC(N2CCCC2)CC1	KIT V559D/V654A	binding, competition with immobilised ligand	1 µM	9.3
CN(CCCC(F)(F)F)c1nccc(-c2cnn3ncccc23)n1	KIT autoinhibited	binding	1 µM	100
Cc1cnc(Nc2ccc(C(=O)N3CCC(N4CCCC4)CC3)cc2)nc1-c1cc2ccccc2s1	KIT V559D	binding, competition with immobilised ligand	1 µM	0.6
CNC(=O)[C@@H]1CC[C@@H](n2c(-c3ccc4cnccc4c3)nc3ccc(C(=O)NCc4cccc(C(N)=O)c4)cc32)C1	KIT A829P	binding, competition with immobilised ligand	1 µM	100
C[C@H]1CCN(c2nccc(-c3cnn4ncccc34)n2)C1	KIT T670I/V559D	binding	1 µM	98
O=C(NCCCN1CCOCC1)c1ccc(Nc2nccc(-c3cc4ccccc4s3)n2)cc1	KIT V559D/V654A	binding, competition with immobilised ligand	1 µM	56
CCC(=O)N[C@H]1CC[C@@H](C(=O)N(C)c2ccc(-c3nc4ccccc4o3)cc2)C1	KIT D816V	cell-free assay, competition with immobilised ligand	1 µM	86
COc1cnc(Nc2cccc(S(N)(=O)=O)c2)nc1N1CCN(c2ccccc2)C(=O)C1	KIT D816H	binding, competition with immobilised ligand	1 µM	55

Structure (SMILES)	target	assay	setting	remaining binding [%]
COc1ccc2c(O[C@@H]3C[C@H]4C(=O)N[C@]5(C(=O)O)CC5/C=C\CCCCC[C@H](NC(=O)OC5CCCC5)C(=O)N4C3)cc(-c3csc(NC(=O)C(C)C)n3)nc2c1C (stereo partly shown)	KIT T670I/V559D	cell-free assay, competition with immobilised ligand	1 µM	76
O=C(c1ccc(Nc2nccc(-c3cc4ccccc4s3)n2)cc1)N1CCC(N2CCCC2)CC1	KIT autoinhibited	binding, competition with immobilised ligand	1 µM	66
C[C@@H](c1cccc(C#N)c1)n1cc(Cl)cc(C(N)=O)c1=N	KIT D816H	cell-free assay, competition with immobilised ligand	1 µM	100
CC(C)(C)c1ccc(-c2nc(CBr)nn2-c2cccc(O)c2)cc1	KIT	cell-free assay, competition with immobilised ligand	10 µM	97
O=C(NCCCN1CCOCC1)c1ccc(Nc2ncc(Cl)c(-c3ccc(Cl)s3)n2)cc1	KIT A829P	binding, competition with immobilised ligand	1 µM	16
Cc1cnn2ncc(-c3ccnc(N(C)C)n3)c2c1	KIT D816V	binding	1 µM	100
CCc1ccccc1C(=O)Nc1n[nH]c2c(C)c(F)c(C3C(C#N)=C(C)N(C)C(C)=C3C#N)cc12	KIT	cell-free assay, competition with immobilised ligand	1 µM	84
Nc1ncc2c(n1)-c1c([nH]c3ccc(C#CC4CC4)cc13)CCCC2	KIT D816V	binding, competition with immobilised ligand	1 µM	100
CN(C)c1nccc(-c2cnc3ncccn23)n1	KIT V559D	binding	1 µM	81
CN1CCN(c2ccc(Nc3nccc(-c4ccccc4)n3)cc2C(F)(F)F)CC1	KIT V559D/V654A	binding	10 µM	4
C=CC(=O)N1CCC(C(=O)NCC(=O)N2CCN(c3nc(-c4cnc(N)nc4C(F)F)nc(N4CCOCC4)n3)CC2)CC1	KIT L576P	binding, competition with immobilised ligand	1 µM	53
COc1ccnn2ncc(-c3ccnc(N(C)C)n3)c12	KIT V559D	binding	1 µM	100
CN1CCN(c2ccc(Nc3nccc(-c4cccc([N+](=O)[O-])c4)n3)cc2C(F)(F)F)CC1	KIT D816H	binding	10 µM	2.8
O=C(N1CCS(=O)(=O)CC1)N1C[C@H](c2ccc(OC(F)(F)F)cc2)C[C@H](c2nc(C3CC3)no2)C1	KIT A829P	cell-free assay, competition with immobilised ligand	1 µM	100
CN(C)c1nccc(-c2cnn3ncccc23)n1	KIT autoinhibited	binding	1 µM	88
Cc1cc(NC(=O)c2cccc(S(F)(F)(F)(F)F)c2)cc(-n2ccn3nc(-c4cccnc4)cc23)c1	KIT autoinhibited	cell-free assay, competition with immobilised ligand	1 µM	70.3
O=C(Nc1c[nH]nc1C(=O)NC1CCNCC1)c1cc(F)cc(F)c1	KIT V559D	binding, competition with immobilised ligand	1 µM	100
CN(c1nccc(-c2cnn3ncccc23)n1)C1CC1	KIT	binding	1 µM	89
